As usually defined, the Km is the substrate concentration at which the rate is half of its maximum. As usually defined, the kcat is the number of substrate molecules converted per active site and unit of time at saturation.

Substrate in data set [1]: Cc1cn([C@H]2C=C[C@@H](COP(=O)(O)O)O2)c(=O)[nH]c1=O
The experiment in a line: (§1) Activity for human recombinant TMP kinase. Put shortly: (§2)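 Substrate ranges were TMP 6.25–100 μM and analog MPs 6.25–250 μM. Reactions were stopped at various times with TCA and neutralized with trioctylamine/trichlorotrifluoroethane. Km and kcat came from Lineweaver-Burk plots. Relative efficiency is kcat/Km with D4TMP as 100%. Mean ± SD of three experiments.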

Substrate in data set [2]: Cc1cn([C@H]2C[C@H](N=[N+]=[N-])[C@@H](COP(=O)(O)O)O2)c(=O)[nH]c1=O
Described as §1. The method, boiled down:
as §2

Substrate in data set [3]: Cc1cn([C@H]2C[C@H](O)[C@@H](COP(=O)(O)O)O2)c(=O)[nH]c1=O
The description is as §1. Put shortly:
as §2

B1: Thymidylate kinase (Homo sapiens), P23919 (protein)
chain: MAARRGALIVLEGVDRAGKSTQSRKLVEALCAAGHRAELLRFPERSTEIGKLLSSYLQKKSDVEDHSVHLLFSANRWEQVPLIKEKLSQGVTLVVDRYAFSGVAFTGAKENFSLDWCKQPDVGLPKPDLVLFLQLQLADAAKRGAFGHERYENGAFQERALRCFHQLMKDTTLNWKMVDASKSIEAVHEDIRVLSEDAIRTATEKPLGELWK
Consider B1, for which the Km in data set [1] was found to be 22 µM; in data set [2], 7.6 µM; in data set [3], 8.3 µM. Besides, the kcat worked out at 0.093 s⁻¹ in data set [1], 0.018 s⁻¹ in data set [2] and 1.8 s⁻¹ in data set [3].

The record behind these values is ChEMBL document CHEMBL1145492, “Comparison of the phosphorylation of 4'-ethynyl 2',3'-dihydro-3'-deoxythymidine with that of other anti-human immunodeficiency virus thymidine analogs” (Antimicrob Agents Chemother, 2007).
